The text below walks through data of PubChem BioAssay AID493070 (Broad Institute, 2011).

The source made the active and inactive calls.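 Rule for the calls: active = growth signal loss with fitted half-maximal concentration up to ten times the top valid dose; inconclusive = flat curve with 30 to 70% inhibition, or poor fit; inactive = the rest, including opposite-direction effects.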

The assay is described as follows: C. albicans CaCi-2 growth inhibition, compound alone, dose response, counter-screen, Alamar Blue fluorescence, dry powder, set 5 (AID 493070). The note with it: 48 h; series mostly up to 26 µM. The procedure, abridged:
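Material: C. albicans CaCi-2 grown without fluconazole | Doses: Pinned compound | Detection: Alamar Blue fluorescence, Ex 544/Em 590 nm | Measure: Fungal growth from Alamar Blue RFU, signal loss indicating broad toxicity | Incubation: 48 h growth at 37 °C, 2 h dye step | Buffer or medium: RPMI-based synthetic defined medium containing MOPS, glucose and uridine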
For `COC(=O)Cn1nc(-c2ccc(Cl)cc2)c2ccccc21`, the compound was called inactive.
Regarding `O=C(Cn1c2ccc(F)cc2c2nc3n(c(=O)c21)CCS3)N1CCCC1`, the compound was classed as inactive.
On to `O=c1c2[nH]c3ccc(F)cc3c2nc2n1CCS2`, for which the call was inactive.
Regarding `O=C(Cn1c2ccccc2c2nc3n(c(=O)c21)CCS3)N1CCOCC1`, the outcome was inactive.
As for `N#Cc1cccc(N2CCN(C(=O)c3ccc(Cl)cc3)CC2)n1`, the compound was classed as inactive.
Same read-out and setting: then `O=C(Cn1c2ccc(F)cc2c2nc3n(c(=O)c21)CCS3)N1CCCCC1`, with “inactive”.
With `COc1ccc2c(c1)c1nc3n(c(=O)c1n2CC(=O)N1CCC(C)CC1)CCS3`, the activity change, negative = inhibition is 0.019% [at 2.6 µM] (inactive).
On to `O=C(Cn1c2ccccc2c2ccncc21)N1CCCCC1`, for which the outcome was inactive.
For `CCN(CC)C(=O)Cn1c2ccc(F)cc2c2nc3n(c(=O)c21)CCS3`, the compound was classed as inactive.
Take `CCN(CC)C(=O)Cn1c2ccccc2c2nc3n(c(=O)c21)CCS3`: the compound was called inactive.
Same read-out and setting: next, `COC(=O)Cn1nc(-c2ccc(C)cc2)c2ccccc21`: “inactive”; `O=C(Cn1c2ccc(F)cc2c2nc3n(c(=O)c21)CCS3)N1CCCCCC1`: “inactive”; `O=C(O)Cn1nc(-c2ccccc2)c2ccccc21`: “inactive”.
As for `CC1CCN(C(=O)Cn2c3ccccc3c3nc4n(c(=O)c32)CCCS4)CC1`, the call was inactive.
The same measure, in the same setting: then `COc1ccc(NC(=O)Cn2c3ccccc3c3nc4n(c(=O)c32)CCS4)cc1`, with “inactive”.
As to `O=C(Cn1c2ccccc2c2nc3n(c(=O)c21)CCS3)N1CCCC1`, the outcome was inactive.
The same measure, in the same setting: then `COC(=O)Cn1c(-c2ccccc2)nc2ccccc21`, with “inactive”; and `CC1CCN(C(=O)Cn2c3ccc(F)cc3c3nc4n(c(=O)c32)CCCS4)CC1`, with “inactive”; and `O=C(Cn1c2ccccc2c2nc3n(c(=O)c21)CCS3)NCCc1ccc(Cl)cc1`, with “inactive”.
Still for that read-out and setting: then `COc1ccc2c(c1)c1nc3n(c(=O)c1n2CC(=O)N1CCC(Cc2ccccc2)CC1)CCS3`, with “inactive”.
For the compound `CC1CCN(C(=O)Cn2c3ccccc3c3nc4n(c(=O)c32)CCS4)CC1`, the compound was classed as inactive.
Take `O=C(Cn1c2ccccc2c2nc3n(c(=O)c21)CCS3)N1CCCCC1`: the result was inactive.
Regarding `COC(=O)Cn1nc(-c2ccccc2)c2ccccc21`, the call was inactive.
On the same count and under the same terms, next, `O=c1c2[nH]c3ccccc3c2nc2n1CCS2`: “inactive”.
`O=C(Cn1c2ccccc2c2nc3n(c(=O)c21)CCCS3)c1ccc(F)cc1`: the outcome was inactive.
